According to ChEMBL document CHEMBL4321823, “Benzyl Phenylsemicarbazides: A Chemistry-Driven Approach Leading to G Protein-Biased Dopamine D4 Receptor Agonists with High Subtype Selectivity” (J Med Chem, 2019):

What was measured:
Type in all cases: cell-based
D(3) dopamine receptor = D(3) dopamine receptor (Homo sapiens, UniProt P35462); experiment: Displacement of [3H] Spiperone from human D3 receptor expressed in CHO cells by competitive radioligand binding assay
D(4) dopamine receptor = molecular target: T1, D(4) dopamine receptor (Homo sapiens, UniProt P21917); experiment: Displacement of [3H] Spiperone from human D4.4 receptor expressed in CHO cells by competitive radioligand binding assay
T1 sequence (P21917 whole entry): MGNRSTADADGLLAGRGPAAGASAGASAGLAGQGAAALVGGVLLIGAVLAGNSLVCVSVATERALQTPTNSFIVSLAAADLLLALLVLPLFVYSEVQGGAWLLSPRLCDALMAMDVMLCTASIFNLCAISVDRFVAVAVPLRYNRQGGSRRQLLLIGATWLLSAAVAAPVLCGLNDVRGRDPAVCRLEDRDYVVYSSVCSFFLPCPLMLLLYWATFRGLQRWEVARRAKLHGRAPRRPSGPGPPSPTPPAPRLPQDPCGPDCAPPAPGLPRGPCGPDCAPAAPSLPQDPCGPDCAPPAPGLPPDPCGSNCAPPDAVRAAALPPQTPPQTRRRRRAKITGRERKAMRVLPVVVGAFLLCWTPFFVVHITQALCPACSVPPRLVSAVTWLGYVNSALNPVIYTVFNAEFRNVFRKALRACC

D(2) dopamine receptor [1] = molecular target: T2, D(2) dopamine receptor (Homo sapiens, UniProt P14416); experiment: Displacement of [3H] Spiperone from human D2L receptor expressed in CHO cells by competitive radioligand binding assay
T2 sequence (P14416 whole entry): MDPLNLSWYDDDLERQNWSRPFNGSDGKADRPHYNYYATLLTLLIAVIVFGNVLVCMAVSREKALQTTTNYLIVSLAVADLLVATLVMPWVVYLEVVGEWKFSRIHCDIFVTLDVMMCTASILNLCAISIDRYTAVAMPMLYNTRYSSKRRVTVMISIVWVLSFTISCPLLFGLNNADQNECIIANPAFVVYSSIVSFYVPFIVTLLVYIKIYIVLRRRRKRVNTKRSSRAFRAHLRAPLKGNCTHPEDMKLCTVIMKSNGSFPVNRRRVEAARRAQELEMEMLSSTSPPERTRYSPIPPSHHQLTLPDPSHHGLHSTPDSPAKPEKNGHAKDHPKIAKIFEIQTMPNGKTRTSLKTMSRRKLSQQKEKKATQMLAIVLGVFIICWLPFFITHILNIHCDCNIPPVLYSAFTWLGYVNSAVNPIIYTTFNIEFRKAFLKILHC

Homo sapiens [2] = species on record: Homo sapiens; experiment: Selectivity index, ratio of Ki for displacement of [3H] Spiperone from human D3 receptor expressed in CHO cells to Ki for displacement of [3H] Spiperone from human D4.4 receptor expressed in CHO cells
Method in brief: (§1)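 Competition binding against [3H]spiperone on membranes of CHO cells stably expressing cloned human D2L, D2S, D3 or D4.4 receptors. Ki from monophasic curve fits; mean ± SEM of three to seven experiments, each in triplicate. Selectivity calculated as Ki(D2L, D2S or D3) divided by Ki(D4.4).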

D(2) dopamine receptor [3] = molecular target: T2, D(2) dopamine receptor; experiment: Displacement of [3H] Spiperone from human D2S receptor expressed in CHO cells by competitive radioligand binding assay
Homo sapiens [4] = species on record: Homo sapiens; experiment: Selectivity index, ratio of Ki for displacement of [3H] Spiperone from human D2L receptor expressed in CHO cells to Ki for displacement of [3H] Spiperone from human D4.4 receptor expressed in CHO cells; method in brief: as §1
Homo sapiens [5] = species on record: Homo sapiens; experiment: Selectivity index, ratio of Ki for displacement of [3H] Spiperone from human D2S receptor expressed in CHO cells to Ki for displacement of [3H] Spiperone from human D4.4 receptor expressed in CHO cells; method in brief: as §1

Sequence of D(3) dopamine receptor (P35462 whole entry): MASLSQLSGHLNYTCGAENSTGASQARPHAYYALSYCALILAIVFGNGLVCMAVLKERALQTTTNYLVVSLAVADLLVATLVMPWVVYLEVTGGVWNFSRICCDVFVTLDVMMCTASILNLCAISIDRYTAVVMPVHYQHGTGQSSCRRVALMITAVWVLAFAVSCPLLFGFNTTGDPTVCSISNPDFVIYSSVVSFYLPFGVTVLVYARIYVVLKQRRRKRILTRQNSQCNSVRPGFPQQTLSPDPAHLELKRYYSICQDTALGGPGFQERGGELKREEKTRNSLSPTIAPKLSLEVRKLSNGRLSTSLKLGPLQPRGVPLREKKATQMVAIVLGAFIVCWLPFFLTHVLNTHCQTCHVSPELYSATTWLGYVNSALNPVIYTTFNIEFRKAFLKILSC

Q: For `O=C(NCCCN1CCN(c2ccc(Br)cc2)CC1)NN(Cc1ccccc1)c1ccccc1`, which Ki (D(3) dopamine receptor) is on record?
A: 1500 nM

Q: What about the Ki (D(4) dopamine receptor) of the same molecule?
A: 14 nM

Q: Which results are given for `COc1ccccc1N1CCN(CCNC(=O)NN(Cc2ccccc2)c2ccc(F)cc2)CC1`?
A: Ki (D(2) dopamine receptor [1]): 100 nM; Ki (D(3) dopamine receptor): 700 nM; Ratio Ki (Homo sapiens [2]): 78; Ki (D(2) dopamine receptor [3]): 71 nM; Ratio Ki (Homo sapiens [4]): 11; Ki (D(4) dopamine receptor): 9 nM; Ratio Ki (Homo sapiens [5]): 7.9

Q: What does the source list for `COc1ccccc1N1CCN(CCCNC(=O)NN(Cc2ccccc2F)c2ccc(Cl)cc2)CC1`?
A: Ki (D(2) dopamine receptor [1]): 41 nM; Ki (D(3) dopamine receptor): 95 nM; Ratio Ki (Homo sapiens [2]): 36; Ki (D(2) dopamine receptor [3]): 26 nM; Ratio Ki (Homo sapiens [4]): 16; Ki (D(4) dopamine receptor): 2.6 nM; Ratio Ki (Homo sapiens [5]): 10

Q: For `COc1ccc(N(Cc2cccc(OC)c2)NC(=O)NCCCN2CCN(c3ccccc3OC)CC2)cc1`, which Ki (D(2) dopamine receptor [1]) is on record?
A: 150 nM

Q: And the Ki (D(3) dopamine receptor)?
A: 320 nM

Q: And the Ratio Ki (Homo sapiens [2])?
A: 9.7

Q: And the Ki (D(2) dopamine receptor [3])?
A: 110 nM

Q: What about the Ratio Ki (Homo sapiens [4]) of the same molecule?
A: 4.5

Q: And the Ki (D(4) dopamine receptor)?
A: 33 nM

Q: And the Ratio Ki (Homo sapiens [5])?
A: 3.3

Q: Which Ki (D(2) dopamine receptor [1]) does the source give for `COc1ccccc1N1CCN(CCCNC(=O)/N=N/c2ccc(F)cc2)CC1` here?
A: 110 nM

Q: What about the Ki (D(3) dopamine receptor) of the same molecule?
A: 140 nM

Q: What about the Ratio Ki (Homo sapiens [2]) of the same molecule?
A: 7

Q: What about the Ki (D(2) dopamine receptor [3]) of the same molecule?
A: 51 nM

Q: What about the Ratio Ki (Homo sapiens [4]) of the same molecule?
A: 5.5

Q: What about the Ki (D(4) dopamine receptor) of the same molecule?
A: 20 nM

Q: And the Ratio Ki (Homo sapiens [5])?
A: 2.6

Q: `COc1ccccc1N1CCN(CCCNC(=O)NN(Cc2ccc(F)cc2)c2ccc(F)cc2)CC1` was tested. Which Ki (D(2) dopamine receptor [1]) did it give?
A: 77 nM

Q: And the Ki (D(3) dopamine receptor)?
A: 85 nM

Q: What about the Ratio Ki (Homo sapiens [2]) of the same molecule?
A: 18

Q: And the Ki (D(2) dopamine receptor [3])?
A: 30 nM

Q: What about the Ratio Ki (Homo sapiens [4]) of the same molecule?
A: 17

Q: And the Ki (D(4) dopamine receptor)?
A: 4.6 nM

Q: What about the Ratio Ki (Homo sapiens [5]) of the same molecule?
A: 6.5

Q: What does the source list for `COc1ccccc1N1CCN(CCCNC(=O)NN(Cc2ccc(C#N)cc2)c2ccc(Cl)cc2Cl)CC1`?
A: Ki (D(2) dopamine receptor [1]): 150 nM; Ki (D(3) dopamine receptor): 280 nM; Ratio Ki (Homo sapiens [2]): 23; Ki (D(2) dopamine receptor [3]): 94 nM; Ratio Ki (Homo sapiens [4]): 13; Ki (D(4) dopamine receptor): 12 nM; Ratio Ki (Homo sapiens [5]): 7.8

Q: Which Ki (D(2) dopamine receptor [1]) does the source give for `COc1ccc(N(Cc2ccc(C#N)cc2)NC(=O)NCCCN2CCN(c3ccccc3OC)CC2)cc1` here?
A: 250 nM

Q: And the Ki (D(3) dopamine receptor)?
A: 220 nM

Q: What about the Ratio Ki (Homo sapiens [2]) of the same molecule?
A: 14

Q: And the Ki (D(2) dopamine receptor [3])?
A: 110 nM

Q: And the Ratio Ki (Homo sapiens [4])?
A: 16

Q: What about the Ki (D(4) dopamine receptor) of the same molecule?
A: 16 nM

Q: And the Ratio Ki (Homo sapiens [5])?
A: 6.9

Q: How did the Ki (D(2) dopamine receptor [1]) turn out when `O=C(NCCN1CCN(c2ccc(Br)cc2)CC1)NN(Cc1ccccc1)c1ccccc1` was run?
A: 390 nM

Q: What about the Ki (D(3) dopamine receptor) of the same molecule?
A: 1800 nM

Q: And the Ratio Ki (Homo sapiens [2])?
A: 64

Q: And the Ki (D(2) dopamine receptor [3])?
A: 430 nM

Q: What about the Ratio Ki (Homo sapiens [4]) of the same molecule?
A: 14

Q: And the Ki (D(4) dopamine receptor)?
A: 28 nM

Q: What about the Ratio Ki (Homo sapiens [5]) of the same molecule?
A: 15

Q: Which results are given for `O=C(NCCCN1CCN(c2ncccn2)CC1)NN(Cc1ccccc1)c1ccccc1`?
A: Ki (D(2) dopamine receptor [1]): 580 nM; Ki (D(3) dopamine receptor): 2000 nM; Ratio Ki (Homo sapiens [2]): 110; Ki (D(2) dopamine receptor [3]): 440 nM; Ratio Ki (Homo sapiens [4]): 32; Ki (D(4) dopamine receptor): 18 nM; Ratio Ki (Homo sapiens [5]): 24

Q: What does the source list for `Cc1cccc(C(=O)NCN2CCN(c3ccccc3C#N)CC2)c1` [PD-168,077]?
A: Ki (D(2) dopamine receptor [1]): 2300 nM; Ki (D(3) dopamine receptor): 4700 nM; Ki (D(2) dopamine receptor [3]): 1100 nM

Q: Which results are given for `COc1ccc(N(Cc2ccc(F)cc2)NC(=O)NCCCN2CCN(c3ccccc3OC)CC2)cc1`?
A: Ki (D(2) dopamine receptor [1]): 160 nM; Ki (D(3) dopamine receptor): 400 nM; Ratio Ki (Homo sapiens [2]): 140; Ki (D(2) dopamine receptor [3]): 110 nM; Ratio Ki (Homo sapiens [4]): 55; Ki (D(4) dopamine receptor): 2.9 nM; Ratio Ki (Homo sapiens [5]): 38

Q: `COc1cccc(CN(NC(=O)NCCCN2CCN(c3ccccc3OC)CC2)c2ccc(F)cc2)c1` was tested. Which Ki (D(2) dopamine receptor [1]) did it give?
A: 110 nM

Q: And the Ki (D(3) dopamine receptor)?
A: 150 nM

Q: What about the Ratio Ki (Homo sapiens [2]) of the same molecule?
A: 25

Q: And the Ki (D(2) dopamine receptor [3])?
A: 62 nM

Q: And the Ratio Ki (Homo sapiens [4])?
A: 19

Q: What about the Ki (D(4) dopamine receptor) of the same molecule?
A: 5.9 nM

Q: And the Ratio Ki (Homo sapiens [5])?
A: 11

Q: What does the source list for `COc1ccccc1N1CCN(CCNC(=O)/N=N/c2ccc(F)cc2)CC1`?
A: Ki (D(2) dopamine receptor [1]): 270 nM; Ki (D(3) dopamine receptor): 120 nM; Ratio Ki (Homo sapiens [2]): 3.3; Ki (D(2) dopamine receptor [3]): 140 nM; Ratio Ki (Homo sapiens [4]): 7.5; Ki (D(4) dopamine receptor): 36 nM; Ratio Ki (Homo sapiens [5]): 3.9

Q: Which Ki (D(2) dopamine receptor [1]) does the source give for `COc1ccccc1N1CCN(CCCNC(=O)NN(Cc2ccccc2)c2ccc(Br)cc2)CC1` here?
A: 55 nM

Q: What about the Ki (D(3) dopamine receptor) of the same molecule?
A: 130 nM

Q: What about the Ratio Ki (Homo sapiens [2]) of the same molecule?
A: 38

Q: And the Ki (D(2) dopamine receptor [3])?
A: 34 nM

Q: And the Ratio Ki (Homo sapiens [4])?
A: 16

Q: And the Ki (D(4) dopamine receptor)?
A: 3.4 nM

Q: What about the Ratio Ki (Homo sapiens [5]) of the same molecule?
A: 10

Q: How did the Ki (D(2) dopamine receptor [1]) turn out when `COc1ccccc1N1CCN(CCCNC(=O)NN(Cc2cccc(F)c2)c2ccc(F)cc2)CC1` was run?
A: 73 nM

Q: And the Ki (D(3) dopamine receptor)?
A: 88 nM

Q: What about the Ratio Ki (Homo sapiens [2]) of the same molecule?
A: 23

Q: And the Ki (D(2) dopamine receptor [3])?
A: 46 nM

Q: And the Ratio Ki (Homo sapiens [4])?
A: 19

Q: And the Ki (D(4) dopamine receptor)?
A: 3.8 nM

Q: What about the Ratio Ki (Homo sapiens [5]) of the same molecule?
A: 12

Q: What does the source list for `O=C(NCCCN1CCN(c2ccc(Br)cc2)CC1)NN(Cc1ccc(F)cc1)c1ccccc1`?
A: Ki (D(2) dopamine receptor [1]): 790 nM; Ki (D(3) dopamine receptor): 1400 nM; Ratio Ki (Homo sapiens [2]): 30; Ki (D(2) dopamine receptor [3]): 620 nM; Ratio Ki (Homo sapiens [4]): 17; Ki (D(4) dopamine receptor): 46 nM; Ratio Ki (Homo sapiens [5]): 13

Q: Which results are given for `COc1ccccc1N1CCN(CCCCNC(=O)/N=N/c2ccc(F)cc2)CC1`?
A: Ki (D(3) dopamine receptor): 3.1 nM; Ratio Ki (Homo sapiens [2]): 0.033; Ratio Ki (Homo sapiens [4]): 0.4; Ratio Ki (Homo sapiens [5]): 0.36
